pIC50: −log10 of the molar value. Calls of active or inactive are those of the source. No cut-off for these calls is given here.
How the values were obtained:
[1] = biological target: T1, Endo-beta-N-acetylglucosaminidase (Arthrobacter protophormiae) (UniProt Q9ZB22); experiment: Inhibition of Arthrobacter protophormiae endo-beta-N-acetylglucosaminidase upto 500 uM after 5 mins by HPAEC-PED method; details: Glutamicibacter protophormiae
T1 sequence (whole entry): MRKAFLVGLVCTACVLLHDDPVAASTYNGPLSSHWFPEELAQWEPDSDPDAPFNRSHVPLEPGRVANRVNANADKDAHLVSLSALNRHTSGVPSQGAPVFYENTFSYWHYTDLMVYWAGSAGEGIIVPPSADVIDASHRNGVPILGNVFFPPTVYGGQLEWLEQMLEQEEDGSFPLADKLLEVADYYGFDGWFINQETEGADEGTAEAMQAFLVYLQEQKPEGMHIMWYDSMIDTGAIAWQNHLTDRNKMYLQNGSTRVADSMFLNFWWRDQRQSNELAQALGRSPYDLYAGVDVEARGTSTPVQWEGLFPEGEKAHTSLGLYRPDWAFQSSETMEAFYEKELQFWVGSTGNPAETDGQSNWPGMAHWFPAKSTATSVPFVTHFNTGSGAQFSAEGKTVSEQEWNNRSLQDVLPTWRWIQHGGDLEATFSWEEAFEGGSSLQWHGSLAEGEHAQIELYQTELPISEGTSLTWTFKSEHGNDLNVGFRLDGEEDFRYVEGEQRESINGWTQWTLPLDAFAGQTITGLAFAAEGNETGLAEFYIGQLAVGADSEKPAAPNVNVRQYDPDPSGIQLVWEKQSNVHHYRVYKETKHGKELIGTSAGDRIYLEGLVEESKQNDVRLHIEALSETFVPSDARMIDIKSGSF
Procedure, shortened: (§1)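 Man9GlcNAc2Asn (500 μM) as substrate in 50 mM phosphate buffer pH 6.5. Limited enzyme is incubated with or without serial dilutions of thiazoline at 30°C for 5 min. Reaction stopped by heating at 100°C for 3 min. Man9GlcNAc hydrolysis product quantified by HPAEC-PED.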

[2] = test system: Mucor hiemalis; experiment: Inhibition of Mucor hiemalis endo-beta-N-acetylglucosaminidase upto 500 uM after 5 mins by HPAEC-PED method; procedure, shortened: as §1
[3] = Inhibition of Mucor hiemalis endo-beta-N-acetylglucosaminidase after 5 mins by HPAEC-PED method; procedure, shortened: as §1
[4] = biological target: T2, Endo-beta-N-acetylglucosaminidase (Arthrobacter protophormiae, UniProt Q9ZB22); experiment: Inhibition of Arthrobacter protophormiae endo-beta-N-acetylglucosaminidase after 5 mins by HPAEC-PED method; design: species or system Glutamicibacter protophormiae; procedure, shortened: as §1
T2 sequence (Q9ZB22 whole entry): T1 sequence (whole entry)

[5] = test system: Flavobacterium sp.; experiment: Inhibition of Flavobacterium sp. endo-beta-N-acetylglucosaminidase at 100 uM after 5 mins by HPAEC-PED method
Procedure, shortened: (§2)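 Endo-Fsp assay uses Man5GlcNAc2Asn as substrate in 50 mM phosphate buffer pH 6.5. Limited enzyme is incubated with or without thiazoline at 30°C for 5 min, then heated at 100°C for 3 min to stop. Hydrolytic product quantified by HPAEC-PED.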

[6] = test system: Flavobacterium sp.; experiment: Inhibition of Flavobacterium sp. endo-beta-N-acetylglucosaminidase at 1uM after 5 mins by HPAEC-PED method; procedure, shortened: as §2
[7] = biological target: T3, Cytosolic endo-beta-N-acetylglucosaminidase (Homo sapiens, UniProt Q8NFI3); experiment: Inhibition of human endo-beta-N-acetylglucosaminidase expressed in Hek293 cells after 3 mins; type: cell-based
T3 sequence (Q8NFI3 whole entry): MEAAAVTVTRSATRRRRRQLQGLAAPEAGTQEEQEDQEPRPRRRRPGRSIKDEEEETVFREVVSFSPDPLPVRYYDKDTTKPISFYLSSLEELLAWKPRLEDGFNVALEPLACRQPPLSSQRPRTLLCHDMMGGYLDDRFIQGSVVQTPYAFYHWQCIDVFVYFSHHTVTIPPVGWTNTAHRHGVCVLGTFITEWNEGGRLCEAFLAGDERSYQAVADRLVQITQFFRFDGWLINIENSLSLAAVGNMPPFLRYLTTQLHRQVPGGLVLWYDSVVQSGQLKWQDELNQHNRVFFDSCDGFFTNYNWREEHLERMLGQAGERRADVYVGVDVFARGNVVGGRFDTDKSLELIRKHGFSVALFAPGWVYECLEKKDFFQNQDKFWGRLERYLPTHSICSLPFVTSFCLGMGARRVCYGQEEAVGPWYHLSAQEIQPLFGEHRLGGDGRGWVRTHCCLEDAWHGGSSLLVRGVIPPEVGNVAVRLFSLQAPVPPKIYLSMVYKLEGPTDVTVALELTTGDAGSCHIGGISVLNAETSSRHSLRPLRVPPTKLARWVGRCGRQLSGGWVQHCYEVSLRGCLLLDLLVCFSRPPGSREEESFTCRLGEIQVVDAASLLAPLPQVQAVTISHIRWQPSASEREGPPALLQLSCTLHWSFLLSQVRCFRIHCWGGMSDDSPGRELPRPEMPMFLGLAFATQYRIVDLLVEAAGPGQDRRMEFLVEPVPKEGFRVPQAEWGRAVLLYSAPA
Procedure, shortened: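 Enzyme source: HEK293 cells transfected with pcDNA-hENGase, extracted 48 h later in Hepes-KOH pH 7.0 with protease inhibitors. The 100,000 × g soluble fraction was assayed in 40 mM Mes-NaOH pH 6.1 with 1 μM Man9GlcNAc2-PA and inhibitor from 10 mM to 0.1 μM, 3 min at 37°C. Reaction stopped by boiling; product quantified by C18 HPLC.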

## CC1=N[C@@H]2[C@@H](O)[C@H](O)[C@@H](CO)O[C@H]2S1
[1]
  Activity: inactive
[2]
  Activity: inactive

## CC1=N[C@@H]2[C@@H](O)[C@H](O[C@@H]3O[C@H](CO[C@H]4O[C@H](CO)[C@@H](O)[C@H](O)[C@@H]4O)[C@@H](O)[C@H](O[C@@H]4O[C@H](CO)[C@@H](O)[C@H](O)[C@@H]4O)[C@@H]3O)[C@@H](CO)O[C@H]2S1
[3]
  pIC50: 4.19
[4]
  pIC50: 4.89
[5]
  Activity: inactive

## CC1=N[C@@H]2[C@@H](O)[C@H](O[C@@H]3O[C@H](CO)[C@@H](O)[C@H](O)[C@@H]3O)[C@@H](CO)O[C@H]2S1
[3]
  pIC50: 4.10
[4]
  pIC50: 4.42
[5]
  Activity: inactive

## CC1=N[C@@H]2[C@@H](O)[C@H](O[C@@H]3O[C@H](CO[C@H]4O[C@H](CO[C@H]5O[C@H](CO[C@H]6O[C@H](CO)[C@@H](O)[C@H](O)[C@@H]6O)[C@@H](O)[C@H](O)[C@@H]5O)[C@@H](O)[C@H](O[C@@H]5O[C@H](CO)[C@@H](O)[C@H](O[C@@H]6O[C@H](CO)[C@@H](O)[C@H](O)[C@@H]6O)[C@@H]5O)[C@@H]4O)[C@@H](O)[C@H](O[C@@H]4O[C@H](CO)[C@@H](O)[C@H](O)[C@@H]4O[C@@H]4O[C@H](CO)[C@@H](O)[C@H](O)[C@@H]4O[C@@H]4O[C@H](CO)[C@@H](O)[C@H](O)[C@@H]4O)[C@@H]3O)[C@@H](CO)O[C@H]2S1
[6]
  inhibition: 75%
[3]
  pIC50: 5.22
[4]
  pIC50: 6.66
[7]
  pIC50: 6.38

— ChEMBL document CHEMBL1142421, “Synthesis and inhibitory activity of oligosaccharide thiazolines as a class of mechanism-based inhibitors for endo-beta-N-acetylglucosaminidases” (Bioorg Med Chem, 2008)
